Test [1] is filed under the species Bos taurus. Put plainly: Displacement of [3H]CGS21680 from adenosine A2A receptor in bovine brain membrane at 10 uM. Format: cell membranes. The method, boiled down:
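Bovine striatal membranes, [3H]CGS 21680 (Kd 14 nM). Five displacer concentrations in triplicate, non-linear regression IC50, Cheng-Prusoff Ki, four assays. Single-point data are % inhibition at 10 µM.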
(In general: Displacement assays read how much labelled ligand stays bound in the presence of the test substance.)

The target in test [2] is T1, Adenosine receptor A3 (Homo sapiens) (UniProt P0DMS8).
T1 sequence (whole entry): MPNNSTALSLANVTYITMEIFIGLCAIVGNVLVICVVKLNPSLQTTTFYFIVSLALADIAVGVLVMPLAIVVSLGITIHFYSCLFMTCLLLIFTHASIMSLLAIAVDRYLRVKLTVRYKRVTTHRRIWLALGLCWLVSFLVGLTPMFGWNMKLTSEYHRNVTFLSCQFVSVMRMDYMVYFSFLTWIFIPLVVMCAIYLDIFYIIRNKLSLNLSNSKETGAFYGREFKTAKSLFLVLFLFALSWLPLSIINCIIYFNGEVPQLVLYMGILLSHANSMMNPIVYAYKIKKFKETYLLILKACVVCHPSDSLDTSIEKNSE
Put plainly: Displacement of [125I]AB-MECA from human cloned adenosine A3 receptor expressed in CHO cells at 1 uM. Format: cell-based. The method, boiled down:
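CHO cells stably expressing hA3. Displacement of [125I]AB-MECA (Kd 1.4 nM). IC50 by non-linear regression over five displacer concentrations in triplicate, converted to Ki by Cheng-Prusoff. Ki values are means of four assays. Single-point data are % inhibition of specific binding at 1 µM.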

Test [3] addresses T2, Adenosine receptor A1 (Bos taurus, UniProt P28190).
T2 sequence (P28190 whole entry): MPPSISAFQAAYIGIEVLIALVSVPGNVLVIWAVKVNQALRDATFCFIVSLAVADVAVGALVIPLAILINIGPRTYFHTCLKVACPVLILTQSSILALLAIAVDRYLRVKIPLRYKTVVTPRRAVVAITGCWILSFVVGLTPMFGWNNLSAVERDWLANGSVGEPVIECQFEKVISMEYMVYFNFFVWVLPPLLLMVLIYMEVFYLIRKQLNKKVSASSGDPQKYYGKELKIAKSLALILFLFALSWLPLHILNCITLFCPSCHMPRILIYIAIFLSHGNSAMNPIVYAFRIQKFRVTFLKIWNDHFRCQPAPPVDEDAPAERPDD
Description: Displacement of [3H]DPCPX from adenosine A1 receptor in bovine brain membrane.

Test [4] in a line: Displacement of [3H]CGS21680 from adenosine A2A receptor in bovine brain membrane. Format: cell membranes, Bos taurus.
The target in test [5] is T3, Adenosine receptor A3 (Homo sapiens, UniProt P0DMS8).
T3 sequence (P0DMS8 whole entry): T1 sequence (whole entry)
Description: Displacement of [125I]AB-MECA from human cloned adenosine A3 receptor expressed in CHO cells. In kind it is cell-based. The method, boiled down: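 CHO cells stably expressing hA3. IC50 by non-linear regression over five displacer concentrations in triplicate, converted to Ki by Cheng-Prusoff. Ki values are means of four assays.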

Test [6] concerns the target T4, Adenosine receptor A2a (Homo sapiens, UniProt P29274). Description: Displacement of [125I]NECA from human adenosine A2A receptor expressed in CHO cells at 10uM. Format: cell-based. To be noted: in the assay text read “[3H]NECA” for “[125I]NECA”. The method, boiled down: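 hA2A stably expressed in CHO cells. Radioligand [3H]NECA (Kd 30 nM). Percentage inhibition of specific binding measured at 10 µM.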

In test [7] the target is T5, Adenosine receptor A1 (Homo sapiens) (UniProt P30542).
T5 sequence (whole entry): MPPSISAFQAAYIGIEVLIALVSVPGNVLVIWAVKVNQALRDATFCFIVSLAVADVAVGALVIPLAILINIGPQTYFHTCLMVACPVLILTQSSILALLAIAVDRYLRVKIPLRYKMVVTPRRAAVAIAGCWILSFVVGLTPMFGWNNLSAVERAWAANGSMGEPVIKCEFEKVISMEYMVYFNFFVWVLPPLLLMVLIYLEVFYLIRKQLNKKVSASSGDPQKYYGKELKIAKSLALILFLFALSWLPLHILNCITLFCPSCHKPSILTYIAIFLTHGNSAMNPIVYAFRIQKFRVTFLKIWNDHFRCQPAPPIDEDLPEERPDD
Description: Displacement of [3H]DPCPX from human cloned adenosine A1 receptor expressed in CHO cells at 10 uM.

Test [8] deals with T6, Adenosine receptor A1 (Bos taurus) (UniProt P28190).
T6 sequence (whole entry): T2 sequence (P28190 whole entry)
Put plainly: Displacement of [125I]DPCPX from adenosine A1 receptor in bovine brain membrane at 10 uM. Format: cell membranes. The settings on record: in the assay text read “[3H]DPCPX” for “[125I]DPCPX”. The method, boiled down:
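Bovine cerebral cortical membranes, [3H]DPCPX (Kd 0.3 nM). IC50 from five displacer concentrations in triplicate, Ki by Cheng-Prusoff, means of four assays. Single-point data are % inhibition of specific binding at 10 µM.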

The target of test [9] is T7, Adenosine receptor A1 (Homo sapiens, UniProt P30542).
T7 sequence (P30542 whole entry): T5 sequence (whole entry)
Description: Displacement of [3H]DPCPX from human cloned adenosine A1 receptor expressed in CHO cells.

Test [10] deals with T4, Adenosine receptor A2a. Description: Displacement of [3H]NECA from human cloned adenosine A2A receptor expressed in CHO cells.

T4 sequence (P29274 whole entry): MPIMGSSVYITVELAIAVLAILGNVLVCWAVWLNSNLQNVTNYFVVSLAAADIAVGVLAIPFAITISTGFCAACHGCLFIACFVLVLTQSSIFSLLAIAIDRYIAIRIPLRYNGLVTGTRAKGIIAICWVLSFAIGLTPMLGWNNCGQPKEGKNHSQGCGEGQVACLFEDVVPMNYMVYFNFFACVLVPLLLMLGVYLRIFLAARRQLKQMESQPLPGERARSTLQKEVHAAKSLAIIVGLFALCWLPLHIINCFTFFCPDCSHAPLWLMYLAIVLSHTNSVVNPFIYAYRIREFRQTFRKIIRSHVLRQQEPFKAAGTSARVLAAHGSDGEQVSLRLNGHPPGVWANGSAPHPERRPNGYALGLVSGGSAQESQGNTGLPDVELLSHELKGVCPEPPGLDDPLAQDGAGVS

As to `O=C(Nc1nc2ccccc2n2c(=O)n(-c3ccccc3)nc12)c1ccccc1`, the Activity in test [1] is 53%.

Turning to `COC(=O)c1ccc(C(=O)Nc2nc3ccccc3n3c(=O)n(-c4ccccc4)nc23)cc1`, the Activity in [1] is 36%; in test [2], 41%. The molecule further came in with a Ki in test [3] of 106 nM.

For `CS(=O)(=O)Nc1nc2c([N+](=O)[O-])cccc2n2c(=O)n(-c3ccccc3)nc12`, the Activity in [1] is 25%; in test [2], 37%. In test [3], this molecule gave a Ki of 2840 nM.

For `O=C(NC(=O)c1ccccc1)Nc1nc2ccccc2n2c(=O)n(-c3ccccc3)nc12`, the figures for the Ki in test [4], in [5] and in test [3] were 379 nM, 1300 nM and 101 nM, respectively.

Regarding `O=C(NCc1ccccc1)Nc1nc2c([N+](=O)[O-])cccc2n2c(=O)n(-c3ccccc3)nc12`, the Activity in [1] came to 46.5%; in test [6], 20%; in test [7], 4%. The values for the inhibition constant (Ki) in [5] and in [3] were 63 nM and 4.6 nM, respectively.

As for `COC(=O)c1ccc(C(=O)Nc2nc3ccccc3n3c(=O)n(-c4ccc(OC)cc4)nc23)cc1`, the results for the Activity in [1] and in test [8] were 41% and 30.5%, respectively. Besides, the Ki in test [5] was 1370 nM.

With `COc1ccc(-n2nc3c(OCc4ccccc4)nc4ccccc4n3c2=O)cc1`, the Activity came out at 41% in test [1], 53% in test [8], 4% in test [6] and 54% in [7]. Also, the Ki in test [5] worked out at 6.4 nM.

In turn, `O=c1n(-c2ccccc2)nc2c(NS(=O)(=O)c3ccccc3)nc3c([N+](=O)[O-])cccc3n12` displayed an Activity in test [1] of 25%. The Ki in test [5] is 100 nM; in test [3] it was 210 nM.

With `O=c1n(-c2ccccc2)nc2c(OCc3ccccc3)nc3ccccc3n12`, the Activity in test [1] was 19%; in test [6], 10%; in [7] it was 46%. For the same molecule, the inhibition constant (Ki) was determined as 21 nM in test [5] and 55 nM in [3].

On to `O=c1n(-c2ccccc2)nc2c(NS(=O)(=O)c3ccccc3)nc3ccccc3n12`, for which the Activity in test [1] is 35%; in [6], 27%; in test [7], 0%. Further, the inhibitory constant (Ki) turned out to be 32.2 nM in [5] and 157 nM in [3].

Take `COc1ccc(-n2nc3c(NS(=O)(=O)c4ccccc4)nc4ccccc4n3c2=O)cc1`: the results for the Activity in test [1] and in [6] were 16% and 23%, respectively. The Ki came to 2700 nM in [9], 2.2 nM in test [5] and 4700 nM in [3].

On to `O=C(Nc1nc2c([N+](=O)[O-])cccc2n2c(=O)n(-c3ccccc3)nc12)c1ccncc1`, for which the Activity in [1] was 22%; in test [8] it was 37.5%; in test [2] it was 0%.

Regarding `COc1ccc(-n2nc3c(NC(=O)NCc4ccccc4)nc4ccccc4n3c2=O)cc1`, the Activity is 12% in test [1] and 23% in test [6]. For the same molecule, the Ki turned out to be 4220 nM in test [9], 65 nM in [5] and 20.8 nM in [3].

Turning to `CS(=O)(=O)Nc1nc2ccccc2n2c(=O)n(-c3ccccc3)nc12`, the Activity in [1] was 32%. Also, the Ki in [5] stood at 1430 nM; in [3] it was 164 nM.

As for `COc1ccc(-n2nc3c(NC(=O)c4ccncc4)nc4ccccc4n3c2=O)cc1`, the Activity in [1] stood at 44%. The inhibition constant Ki in test [9] is 779 nM; in test [5], 68 nM; in test [3], 236 nM; in test [10] it was 397 nM.

Turning to `O=C(Nc1cccc(I)c1)Nc1nc2ccccc2n2c(=O)n(-c3ccccc3)nc12`, the inhibitory constant (Ki) came to 1800 nM in test [4], 953 nM in test [5] and 359 nM in test [3].

As to `CCCn1c(=O)c2[nH]c(C3CCCC3)nc2n(CCC)c1=O` [1,3-DIPROPYL-8-CYCLOPENTYLXANTHINE [DPCPX]], the inhibitory constant (Ki) in [4] stood at 337 nM.

Regarding `COc1ccc(-n2nc3c(N(S(C)(=O)=O)S(C)(=O)=O)nc4ccccc4n3c2=O)cc1`, the values for the Activity in test [1] and in [8] were 17% and 6.2%, respectively. The Ki in test [5] was found to be 387 nM.

Turning to `O=C(Nc1nc2ccccc2n2c(=O)n(-c3ccccc3)nc12)c1cccc(I)c1`, the Activity in test [1] was 35%; in [2], 36%. Also, the Ki in test [3] came out at 473 nM.

Turning to `COc1ccc(-n2nc3c(NS(C)(=O)=O)nc4ccccc4n3c2=O)cc1`, the Activity worked out at 0% in test [1] and 6% in test [8]. In test [5], this molecule returned a Ki of 493 nM.

Consider `O=C(NCc1ccccc1)Nc1nc2ccccc2n2c(=O)n(-c3ccccc3)nc12`, for which the inhibitory constant (Ki) was determined as 12.3 nM in test [9]; 173 nM in test [4]; 83.5 nM in [5]; 4.1 nM in test [3]; 158 nM in test [10].

With `O=C(Nc1nc2ccccc2n2c(=O)n(-c3ccccc3)nc12)c1ccncc1`, the inhibitory constant (Ki) in [9] is 2380 nM; in [4], 812 nM; in [5], 6.1 nM; in test [3] it was 57 nM; in test [10] it was 188 nM.

The Ki is the dissociation constant of the complex between target and ligand, obtained from inhibition or displacement. Lower therefore signals a stronger hold on the target.

The record behind these values is ChEMBL document CHEMBL1150363, “Synthesis, ligand-receptor modeling studies and pharmacological evaluation of novel 4-modified-2-aryl-1,2,4-triazolo[4,3-a]quinoxalin-1-one derivatives as potent and selective human A3 adenosine receptor antagonists” (Bioorg Med Chem, 2008).
